Key:
Mus musculus [1] = assay: Median survival time of the treated control groups, in which there are no 30-day survivors at dose 100 mg/kg in exp1; type: functional
Mus musculus [2] = assay: Mortality by day 5 expressed as number of mice died to the total treated at dose 50 mg/kg in exp2; 0/6; type: ADME, organism-based; parameters: dose 50 mg/kg; conditions: in vivo
Mus musculus [3] = assay: Median survival time of the treated control groups, in which there are no 30-day survivors at dose 12 mg/kg in exp2; type: functional
Mus musculus [4] = assay: Change in weight by day 5, obtained by subtracting treated groups of animals minus control groups of animals at dose 25 mg/kg in exp2; type: functional
How it was run: (§1)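 Mice were inoculated ip with 10^6 P388 leukemia cells on day 0, when treated and control mice weighed 19–22 g. Treatment was given ip once daily on days 1–5, within about 5 min of preparing the solution or suspension. Groups of six (occasionally five) were treated, with 30 untreated inoculated mice as controls. The day-5 weight change is the mean treated change minus the mean control change.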

Mus musculus [5] = assay: Change in weight by day 5, obtained by subtracting treated groups of animals minus control groups of animals at dose 200 mg/kg in exp1.; type: functional; how it was run: as §1
[6] = Ratio of number of 60-day survivors to the total treated mice at dose 100 mg/kg in exp2; 0/6; type: functional
Mus musculus [7] = assay: Mortality by day 5 expressed as number of mice died to the total treated at dose 100 mg/kg in exp1; 0/6; type: ADME, organism-based; parameters: dose 100 mg/kg; conditions: in vivo
Mus musculus [8] = assay: Mortality by day 5 expressed as number of mice died to the total treated at dose 12 mg/kg in exp2; 0/6; type: ADME, organism-based; parameters: dose 12 mg/kg; conditions: in vivo
Mus musculus [9] = assay: Median survival time of the untreated control groups, in which there are no 30-day survivors at dose 200 mg/kg in exp1; type: functional
Mus musculus [10] = assay: Median survival time of the untreated control groups, in which there are no 30-day survivors at dose 100 mg/kg in exp1; type: functional
Mus musculus [11] = assay: Median survival time of the treated control groups, in which there are no 30-day survivors at dose 100 mg/kg in exp2; type: functional
[12] = Ratio of median survival times for non-survivors at dose 100 mg/kg in exp2; type: functional
How it was run: (§2)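 Mice were inoculated ip with 10^6 P388 leukemia cells on day 0. Groups of six (occasionally five) were dosed ip qd on days 1–5 with fresh suspensions; 30 mice served as untreated controls. Deaths were recorded daily up to day 60. T/C% compares the median survival of treated non-survivors (<60 days) with the control median. Medians used grouped data when there were no 30-day survivors, otherwise ungrouped data. t = toxic.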

[13] = Median survival time of the treated control groups, in which there are no 30-day survivors at dose 50 mg/kg in exp1; type: functional
Mus musculus [14] = assay: Mortality by day 5 expressed as number of mice died to the total treated at dose 100 mg/kg in exp2; 2/6; type: ADME, organism-based; parameters: dose 100 mg/kg; conditions: in vivo
[15] = Ratio of median survival times for non-survivors at dose 25 mg/kg in exp2; type: functional; how it was run: as §2
Mus musculus [16] = assay: Mortality by day 5 expressed as number of mice died to the total treated at dose 200 mg/kg in exp1; 5/6; type: ADME, organism-based; parameters: dose 200 mg/kg; conditions: in vivo
Mus musculus [17] = assay: Mortality by day 5 expressed as number of mice died to the total treated at dose 25 mg/kg in exp2; 0/6; type: ADME, organism-based; parameters: dose 25 mg/kg; conditions: in vivo
Mus musculus [18] = assay: Ratio of number of 30-day survivors to the total treated mice at dose 100 mg/kg in exp2*-toxic; 1/6; type: ADME, organism-based; parameters: dose 100 mg/kg; conditions: in vivo, 720 h
[19] = Ratio of median survival times for non-survivors at dose 25 mg/kg in exp1; type: functional
[20] = Median survival time of the untreated control groups, in which there are no 30-day survivors at dose 25 mg/kg in exp2; type: functional
Mus musculus [21] = assay: Mortality by day 5 expressed as number of mice died to the total treated at dose 50 mg/kg in exp1; 0/6; type: ADME, organism-based; parameters: dose 50 mg/kg; conditions: in vivo
[22] = Ratio of number of 30-day survivors to the total treated mice at dose 100 mg/kg in exp1; 1/6; type: functional
Mus musculus [23] = assay: Change in weight by day 5, obtained by subtracting treated groups of animals minus control groups of animals at dose 12 mg/kg in exp2; type: functional; how it was run: as §1
[24] = Ratio of number of 60-day survivors to the total treated mice at dose 100 mg/kg in exp1; 0/6; type: functional
Mus musculus [25] = assay: Change in weight by day 5, obtained by subtracting treated groups of animals minus control groups of animals at dose 25 mg/kg in exp1.; type: functional; how it was run: as §1
Mus musculus [26] = assay: Ratio of median survival times for non-survivors at dose 50 mg/kg in exp2; type: functional; how it was run: as §2
Mus musculus [27] = assay: Median survival time of the untreated control groups, in which there are no 30-day survivors at dose 100 mg/kg in exp2; type: functional
[28] = Median survival time of the untreated control groups, in which there are no 30-day survivors at dose 50 mg/kg in exp1; type: functional
[29] = Ratio of median survival times for non-survivors at dose 50 mg/kg in exp1; type: functional; parameters: unit: %; how it was run: as §2
[30] = Ratio of median survival times for non-survivors at dose 100 mg/kg in exp1; type: functional; parameters: unit: %; how it was run: as §2
[31] = Median survival time of the treated control groups, in which there are no 30-day survivors at dose 50 mg/kg in exp2; type: functional
Mus musculus [32] = assay: Change in weight by day 5, obtained by subtracting treated groups of animals minus control groups of animals at dose 100 mg/kg in exp2*-mortality was 5/6 by day 7; type: functional
How it was run: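 Mice were inoculated ip with 10^6 P388 leukemia cells on day 0 and weighed 19–22 g that day. Compound was given ip once daily on days 1–5, within about 5 min of preparing the solution or suspension, to groups of six (occasionally five). Thirty inoculated untreated mice served as controls. The value is the average weight change of treated mice minus that of controls on day 5.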

Mus musculus [33] = assay: Change in weight by day 5, obtained by subtracting treated groups of animals minus control groups of animals at dose 50 mg/kg in exp1.; type: functional; how it was run: as §1
Mus musculus [34] = assay: Mortality by day 5 expressed as number of mice died to the total treated at dose 25 mg/kg in exp1; 0/6; type: ADME, organism-based; parameters: dose 25 mg/kg; conditions: in vivo
Mus musculus [35] = assay: Median survival time of the untreated control groups, in which there are no 30-day survivors at dose 25 mg/kg in exp1; type: functional
Mus musculus [36] = assay: Median survival time of the treated control groups, in which there are no 30-day survivors at dose 25 mg/kg in exp2; type: functional
Mus musculus [37] = assay: Change in weight by day 5, obtained by subtracting treated groups of animals minus control groups of animals at dose 100 mg/kg in exp1.; type: functional; how it was run: as §1
Mus musculus [38] = assay: Median survival time of the untreated control groups, in which there are no 30-day survivors at dose 12 mg/kg in exp2; type: functional
[39] = Ratio of median survival times for non-survivors at dose 200 mg/kg in exp1; t= toxic; type: ADME, organism-based; parameters: dose 200 mg/kg; conditions: in vivo; how it was run: as §2
Mus musculus [40] = assay: Median survival time of the treated control groups, in which there are no 30-day survivors at dose 25 mg/kg in exp1; type: functional
[41] = Ratio of median survival times for non-survivors at dose 12 mg/kg in exp2; type: functional; how it was run: as §2
Mus musculus [42] = assay: Change in weight by day 5, obtained by subtracting treated groups of animals minus control groups of animals at dose 50 mg/kg in exp2; type: functional; how it was run: as §1

CS(=O)(=O)CS(=O)(=O)OCCBr
Median survival time (Mus musculus [1]): 23.5 | Mortality (Mus musculus [2]): 0 | Median survival time (Mus musculus [3]): 12.8 | Change in weight (Mus musculus [4]): -1.5 | Change in weight (Mus musculus [5]): -5.4 | Ratio [6]: 0 | Mortality (Mus musculus [7]): 0 | Mortality (Mus musculus [8]): 0 | Median survival time (Mus musculus [9]): 10.5 | Median survival time (Mus musculus [10]): 10.5 | Median survival time (Mus musculus [11]): 7 | Ratio [12]: 54 | Median survival time [13]: 16.7 | Mortality (Mus musculus [14]): 2 | Ratio [15]: 123 | Mortality (Mus musculus [16]): 5 | Mortality (Mus musculus [17]): 0 | Ratio (Mus musculus [18]): 1 | Ratio [19]: 136 | Median survival time [20]: 13 | Mortality (Mus musculus [21]): 0 | Ratio [22]: 1 | Change in weight (Mus musculus [23]): 0.3 | Ratio [24]: 0 | Change in weight (Mus musculus [25]): -0.8 | Ratio (Mus musculus [26]): 138 | Median survival time (Mus musculus [27]): 13 | Median survival time [28]: 10.5 | Ratio [29]: 159 | Ratio [30]: 224 | Median survival time [31]: 18 | Change in weight (Mus musculus [32]): -4.7 | Change in weight (Mus musculus [33]): -2.1 | Mortality (Mus musculus [34]): 0 | Median survival time (Mus musculus [35]): 10.5 | Median survival time (Mus musculus [36]): 16 | Change in weight (Mus musculus [37]): -2.9 | Median survival time (Mus musculus [38]): 13 | Ratio [39]: Toxic | Median survival time (Mus musculus [40]): 14.3 | Ratio [41]: 98 | Change in weight (Mus musculus [42]): -1.8

From ChEMBL document CHEMBL1122744, “2-Chloroethyl (methylsulfonyl)methanesulfonate and related (methylsulfonyl)methanesulfonates. Antineoplastic activity in vivo” (J Med Chem, 1984)
